Measured values: PubChem BioAssay AID2516 (University of Pittsburgh Molecular Library Screening Center, 2010)
The other results are listed elsewhere or left out. A number with no mark means an inactive call.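 Rule for the calls: active = at least 50% inhibition in the glucose-6-phosphate dehydrogenase coupled counterscreen; inconclusive = no clear call, values can overlap the other calls; inactive = inhibition below 50%.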

System: glucose-6-phosphate dehydrogenase [Leuconostoc mesenteroides]
Test: coupling enzyme G6PDH activity blockers – biochemical, DPI cherry-picked compounds, single concentration, counter-screen for TbHK1 inhibitor project, confirmation (AID 2516)
Settings: purified G6PDH, NADH absorbance, 1 h; at 10 µM; stronger effect = higher value
Method in brief: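 Material: Purified G6PDH enzyme in a coupled counterscreen format | Input: G6PDH enzyme at 0.006 mU/µL final | Also added: 0.2 mM G6P plus 0.6 mM NAD+ | Dosing: One dose, 10 µM | Schedule: 1 h reaction, room temperature | Measured by: Absorbance, mix-and-read, after quench with 50 mM EDTA final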

SMILES | inhibition
COc1cccc(/C=N/Nc2ncc(C(F)(F)F)cc2Cl)c1O | -9.42%
O=C(CN1C(=O)C2C3C=CC(C3)C2C1=O)NCCc1ccccc1Cl (centres undefined) | -2.31%
CC1(C)CC(=O)C=C(NCCCNC2CCCCC2)C1 | 2.59%
COC(=O)C1CCN(CC(N)=O)CC1 | -9.01%
